Rows were chosen to be rich in hits. Some 2.3% of all compounds tested hit in one or more screens of this group.
TRPC4 potent = allosterically enhances the mouse TRPC4 cation channel; B-score at 10 µM; AID 2227; HEK293 TRPC4beta/mu-opioid, DAMGO EC20, Fluo-4 Ca2+ flux; stronger effect = higher value; 0.42% of 310,000 active; Q9QUQ5;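 active means B-score of calcium response area above 5 SD of library B-scores, with initial fluorescence ratio within 5 SD of library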;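 further: B-score of integrated fluorescence ratio over time as area under calcium response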
TRPC6 act = activators of mouse TRPC6 channel | HEK293-TRPC6 membrane potential dye fluorescence; stronger effect = higher value | B-score at 10 µM | 0.13% of 310,000 active;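 active means B-score of the integrated fluorescence ratio above library mean plus 3 SD, and starting fluorescence ratio within library mean plus 5 SD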;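 further: higher score means more depolarization so channel activation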
TRPC4 block = blocks the mouse TRPC4 cation channel. Q9QUQ5. HEK293 TRPC4beta/mu-opioid, DAMGO-evoked Fluo4 calcium flux; stronger effect = lower value. B-score at 10 µM. 0.39% of 300,000 active. AID 2247;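 active means B-score over 3 SD under the library average, no early fluorescence shift, positive overall ratio signal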
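Assay system: HEK293 cells with stable TRPC4beta plus mu-opioid receptor expression. Dosing: single dose. Measured by: Fluo4 Ca2+ flux fluorescence. Also added: DAMGO in two steps, submaximal then maximal. Read-out: B score from integrated Fluo4 fluorescence ratio.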
TRPC4 agonist = TRPC4 (mouse) channel activation; 0.49% of 310,000 active; B-score at 10 µM; AID 2237; HEK293 TRPC4beta/mu-opioid, Fluo4 calcium fluorescence; stronger effect = higher value; Q9QUQ5;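 active means B-score above 5 SD of library B-scores, and initial fluorescence ratio not above library mean plus 5 SD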;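 further: positive B-score marks a calcium rise read as TRPC4 activation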
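Assay system: HEK293 cells stably co-expressing mouse TRPC4beta and mu-opioid receptor / Timing: Fluo4 dye loading 45 min at room temperature, 110 s recording / Signal: Fluo4 calcium-sensitive dye fluorescence, kinetic, 1 Hz baseline / Read-out: integrated baseline-normalised fluorescence ratio, converted to per-well B score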
TRPC6 inhibitor = mouse TRPC6 channel inhibition; HEK293-TRPC6, membrane potential dye, ACh-evoked depolarization; stronger effect = lower value; 1.1% of 310,000 active; B-score at 10 µM; AID 2553; Q61143;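 active means B-score under library mean minus 3 SD, initial fluorescence not abnormally high, positive integrated signal ratio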;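 further: B-score derived from integrated fluorescence ratio over the kinetic read; more negative B-score means stronger inhibition of depolarization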
Starred values were filed as active, the others as inactive; i = inactive.

SMILES	TRPC4 potent	TRPC6 act	TRPC4 block	TRPC4 agonist	TRPC6 inhibitor
Cc1ccccc1-c1nnc(SCC(=O)N2CCCC2)o1	i	i	i	i	i
CC(=O)c1ccc(OCCCC(=O)N2CCN(S(=O)(=O)c3cc(C)ccc3C)CC2)cc1	i	i	i	i	i
CCCCN(CC)CCCNC(=O)C1c2ccccc2C(=O)N(C)C1c1cn(C)c2ccccc12 (stereo not given)	i	i	i	80*	i
CC(C(=O)NC(N)=O)N1C(=O)NC(c2ccccc2)(c2ccccc2)C1=O (stereo not given)	i	i	i	i	i
CCOC(=O)c1ccc(NC(=S)N2CCSC2c2ccc(Cl)cc2)cc1 (stereo not given)	20*	i	i	i	i
Fc1ccc(-c2csc(/C=C/c3ccc4c(c3)OCO4)n2)cc1	i	i	i	i	i
COc1ccc(CN2C(=O)NC3(CCCCCC3)C2=O)cc1F	i	i	i	i	i
CN(Cc1ccco1)C(=O)Cn1ncc2c([nH]c3ccccc32)c1=O	20*	i	i	i	i
CC1CC(C)CN(CCCNC(=O)c2ccc3c(c2)NC(=O)CS3)C1 (stereo not given)	i	i	i	69*	i
O=C(/C=N/O)Nc1ccc2sc3ccccc3c2c1	i	i	i	i	i
Cc1sc2ncnc(NCC(c3ccco3)N3CCCC3)c2c1C (stereo not given)	i	i	i	163*	i
CCn1c(N2CCN(C(=O)Nc3ccc(F)cc3)CC2)nc2ccccc21	i	i	i	118*	i
CC(=O)N/C(=C\c1ccccc1)C(=O)OCc1cccc(S(=O)(=O)N(C)C)c1	i	i	i	i	i
CCOC(=O)C1CCN(c2ncnc3c(C)csc23)CC1	i	i	i	i	i
Cc1cc(C)c(C(=O)N2CCCC(N3CCN(c4ccc(F)cc4)CC3)C2)o1 (stereo not given)	i	i	i	i	i
COc1cccc(-c2c(C#N)c(N)nc3c2c(C)nn3-c2ccccc2)c1O	15*	i	i	i	i
O=C(CNS(=O)(=O)c1ccc([N+](=O)[O-])cc1)N/N=C\c1ccc(O)cc1	12*	i	i	i	i
O=C(Nc1nnc(-c2ccc3c(c2)CCCC3)o1)c1ccccc1	i	i	i	66*	i
O=c1oc2ccccc2c(Nc2ccccc2)c1CN1CCCCC1	i	i	-7*	i	i
COc1ccc(OC)c(S(=O)(=O)NC(N)=NCCc2ccccc2)c1	i	i	i	i	i
O=C(C1CCN(S(=O)(=O)c2c(Cl)cccc2Cl)CC1)N1CCCCCCC1	i	i	i	i	i
CCOc1ccccc1CN1CCNC(=O)C1CC(=O)NCCC1=CCCCC1 (stereo not given)	i	i	i	i	i
S=C(NCCc1ccccc1)NCC(c1ccco1)N1CCCCC1 (stereo not given)	i	i	i	60*	i
NC(=O)c1nsc(C(=O)N(Cc2ccccc2F)C(C(=O)NCC2CCCO2)c2ccc(F)cc2)c1N (stereo not given)	i	i	-8*	i	i
C/C(=N\NC(=O)c1ccncc1)c1cccc(NC(=O)c2ccc(C(C)(C)C)cc2)c1	i	i	i	i	i
SMILES	TRPC4 potent	TRPC6 act	TRPC4 block	TRPC4 agonist	TRPC6 inhibitor
Cc1ccc(NC(=O)Cn2c(=O)oc3ccccc32)cc1	i	i	i	i	i
CC(C)c1ccc(NC2CCCN(C(=O)CSc3nncn3C)C2)cc1 (stereo not given)	i	i	i	i	i
CCCCN(C(=O)c1cccc(S(=O)(=O)N(C)c2ccc(C)cc2)c1)c1c(N)n(CCCC)c(=O)[nH]c1=O	i	i	i	i	i
CC(C)(C)c1ccc(C(=O)N2CCC(=O)N(C(COCc3ccccc3)Cc3ccccc3)CC2)cc1 (stereo not given)	i	i	i	50*	i
CCOc1ccc(S(=O)(=O)Nc2ccc(C(=O)N3CCCC3)cc2)cc1	i	i	i	i	i
COc1cccc(OCc2cc(C(=O)N3CCN(C)C(c4ccccc4)C3)no2)c1 (stereo not given)	15*	i	i	i	i
O=C(COc1ccc(Cl)cc1[N+](=O)[O-])NC1CCCCC1	85*	i	i	i	i
COc1cc(NC(=O)c2cc(CC(C)C)on2)c(OC)cc1Cl	10*	i	i	i	i
CC(=O)Nc1ccc(C2(c3ccc(NC(C)=O)cc3)C(=O)Nc3ccccc32)cc1	i	i	-7*	58*	i
CCOc1ccc(S(=O)(=O)Nc2ccccc2C(=O)N2CCOCC2)cc1	i	i	i	i	i
Cc1nc(N2CCCCC2)c(C#N)c(C)c1[N+](=O)[O-]	i	i	-5*	i	i
CC[n+]1c(C=C2C=C(C)OC(C)=C2)sc2ccccc21	i	i	-8*	i	i
Cc1ccc(S(=O)(=O)N2CCCCC2)cc1C(=O)Nc1ccc(S(=O)(=O)Nc2ncccn2)cc1	i	i	i	i	i
Cc1ccc(OCC(=O)Nc2ccccc2[N+](=O)[O-])c(Br)c1	i	i	i	i	i
COc1ccc(C)cc1Nc1n[n+](-c2ccccc2)c(-c2c(Cl)cccc2Cl)s1	i	i	i	67*	-5.4*
COc1ccc(C)cc1S(=O)(=O)NC1CC1	i	i	i	i	i
COc1ccc(CN2CCCC2C(=O)Nc2ccc(OC)c(OC)c2)cc1OC (stereo not given)	i	i	i	i	-5.7*
O=C(NC1CCN(Cc2ccccc2)CC1)c1cccc(S(=O)(=O)Nc2ccc(Br)cc2)c1	i	i	i	i	i
CC1CCCCC12NC(=O)N(CC(=O)NCCc1ccccn1)C2=O (stereo not given)	i	i	i	i	i
COc1ccc(CC(O)CC2c3c(cc4c(c3OC)OCO4)CCN2C)cc1 (stereo not given)	i	i	-6*	58*	i
CN1C=CC=C/C1=C1\SC(=S)N(c2ccccc2)C1=O	i	i	i	i	i
CCCN(CCO)CCCc1ccccc1	11*	i	i	i	i
